{"data": "Measured values gathered from unrelated publications", "read-out": "metabolic stability", "host": "human", "note": "Each line is one published result; the experiments were not run side by side."}
{"SMILES": "C[C@]1(C(=O)[C@H](CC2=CCCC2)NC(=O)[C@@H]2COCCCCCC(=O)N3C[C@H](F)C[C@H]3C(=O)N2)CO1", "system": "liver microsomes", "conditions": "2 µM, 1 h", "endpoint": "scaled CLint", "result": "150 mL/min/kg"}
{"SMILES": "Cn1nc2c(=O)n(C3CC3)ccc2c1[C@](O)(c1cnc(C(F)(F)F)c(Cl)c1)C(F)(F)F", "system": "hepatocytes", "conditions": "0.5 µM, pH 7.4", "endpoint": "hepatocyte CLint", "result": "0.5 µL/min/10⁶ cells"}
{"SMILES": "CCN(CCN)c1ccc(Nc2cc(NC3CC3)n3ncc(C#N)c3n2)cc1-n1cnnc1", "system": "hepatocytes", "conditions": "1 µM, serum-free", "endpoint": "scaled CLint", "result": "< 6.9 mL/min/kg"}
{"SMILES": "CC1(CN)CCN(c2cnc3c(Sc4ccncc4Cl)n[nH]c3n2)CC1", "system": "liver microsomes", "endpoint": "scaled CLint", "result": "34 mL/min/kg"}
{"SMILES": "Cn1nc2c(=O)n(C3CC3)ncc2c1[C@](O)(c1cnc(C(F)(F)F)c(Cl)c1)C(F)(F)F", "system": "hepatocytes", "conditions": "0.5 µM, pH 7.4", "endpoint": "hepatocyte CLint", "result": "< 0.5 µL/min/10⁶ cells"}
{"SMILES": "NC(=O)N1c2ccccc2C=Cc2ccccc21", "system": "liver microsomes", "conditions": "1 µM", "endpoint": "microsomal CLint", "result": "< 3 µL/min/mg"}
{"SMILES": "Cc1ccc(Cn2cc(C(=O)NN)c(=O)c3cc(Oc4ccccc4)ccc32)cc1", "system": "liver microsomes", "conditions": "1 µM", "endpoint": "microsomal CLint", "result": "< 11.6 µL/min/mg"}
{"SMILES": "CC[C@@](O)(c1cnc(C(F)(F)F)c(Cl)c1)c1c2ccn(C3CC3)c(=O)c2nn1C", "system": "hepatocytes", "conditions": "0.5 µM, pH 7.4", "endpoint": "hepatocyte CLint", "result": "1.6 µL/min/10⁶ cells"}
{"SMILES": "CC[N+]1(C)CCN(c2ccc(C(=O)Nc3cccc(C)n3)cc2)CC1", "system": "liver microsomes", "endpoint": "microsomal CLint", "result": "< 3 µL/min/mg"}
{"SMILES": "Cn1c(=O)c2c(ncn2C)n(C)c1=O", "system": "hepatocytes", "conditions": "0.5 µM, pH 7.4", "endpoint": "hepatocyte CLint", "result": "1.85 µL/min/10⁶ cells"}
{"SMILES": "O=c1ccc2cc(O)ccc2o1", "system": "liver microsomes", "endpoint": "microsomal CLint", "result": "22 µL/min/mg"}
{"SMILES": "CC(C)C[C@H](NC(=O)[C@H](CCc1ccccc1)NC(=O)CN1CCOCC1)C(=O)N[C@@H](Cc1ccccc1)C(=O)N[C@@H](CC(C)C)C(=O)[C@@]1(C)CO1", "system": "liver microsomes", "conditions": "2 µM, 1 h", "endpoint": "scaled CLint", "result": "931 mL/min/kg"}
{"SMILES": "O=C1CC[C@H](N2Cc3cc(N4CCN(CC5CCN(c6ccc([C@@H]7c8ccc(O)cc8CC[C@@H]7c7ccccc7)cc6)CC5)CC4)ccc3C2=O)C(=O)N1", "system": "hepatocytes", "conditions": "1 µM", "endpoint": "hepatocyte CLint", "result": "13 µL/min/10⁶ cells"}
{"SMILES": "CCOc1ccc(NC(C)=O)cc1", "system": "liver microsomes", "endpoint": "microsomal CLint", "result": "20.7 µL/min/mg"}
{"SMILES": "CCOc1ccc2ccc(=O)oc2c1", "system": "hepatocytes", "conditions": "1 µM", "endpoint": "hepatocyte CLint", "result": "60.6 µL/min/10⁶ cells"}
{"SMILES": "C[C@]1(C(=O)[C@H](Cc2ccccc2)NC(=O)[C@@H]2Cc3ccc(cc3)OCCCCCCCC(=O)N3CCC[C@H]3C(=O)N2)CO1", "system": "liver microsomes", "conditions": "2 µM, 1 h", "endpoint": "scaled CLint", "result": "927 mL/min/kg"}
{"SMILES": "Cn1nc2c(=O)n(C3CC3)ncc2c1[C@](N)(c1ccc(C(F)(F)F)c(Cl)c1)C1CC1", "system": "hepatocytes", "conditions": "0.5 µM, pH 7.4", "endpoint": "hepatocyte CLint", "result": "< 0.5 µL/min/10⁶ cells"}
{"SMILES": "CC(C)C[C@H](NC(=O)[C@@H]1COCCCCCC(=O)N2CC[C@H]2C(=O)N1)C(=O)[C@@]1(C)CO1", "system": "liver microsomes", "conditions": "2 µM, 1 h", "endpoint": "scaled CLint", "result": "29 mL/min/kg"}
{"SMILES": "CCC(CC)COC(=O)[C@H](C)N[P@](=O)(OC[C@@H]1C[C@@H](O)[C@H](n2cnc3c(N)ncnc32)O1)Oc1ccccc1", "system": "liver microsomes", "conditions": "1 µM", "endpoint": "microsomal CLint", "result": "2120 µL/min/mg"}
